We go through 26 compounds from ChEMBL document CHEMBL1811866, “Design, synthesis, and biological evaluation of abiotic, non-lactone modulators of LuxR-type quorum sensing” (Bioorg Med Chem, 2011).

Common to all, as to assay type: functional
The target in assay [1] is T1, Transcriptional activator protein LasR (Pseudomonas aeruginosa (strain ATCC 15692 / PAO1 / 1C / PRS 101 / LMG12228)) (UniProt P25084).
T1 sequence (whole entry): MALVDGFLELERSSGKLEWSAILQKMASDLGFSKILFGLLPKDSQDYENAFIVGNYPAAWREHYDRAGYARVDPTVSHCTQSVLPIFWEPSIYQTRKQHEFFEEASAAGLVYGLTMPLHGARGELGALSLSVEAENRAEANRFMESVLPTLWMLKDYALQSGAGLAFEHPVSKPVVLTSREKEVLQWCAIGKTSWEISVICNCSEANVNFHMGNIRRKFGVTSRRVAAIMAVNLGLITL
Description: Agonist activity at Pseudomonas aeruginosa PAO1 MW1 (pUM15) LasR assessed as activation of quorum sensing at 10 uM relative to N-(3-oxo)-dodecanoyl HL. The procedure, abridged:
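P. aeruginosa PAO1 MW1 grown overnight at 30 °C in LB/MOPS pH 7 with carbenicillin (300 µg/mL). Subcultured 1:10 at 37 °C to OD 0.25–0.30 and plated with compound only, no native ligand. Incubated with shaking at 37 °C for 8 h. OD and fluorescence then read.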

Assay [2] addresses T2, Transcriptional activator protein LuxR (Aliivibrio fischeri) (UniProt P12746).
T2 sequence (whole entry): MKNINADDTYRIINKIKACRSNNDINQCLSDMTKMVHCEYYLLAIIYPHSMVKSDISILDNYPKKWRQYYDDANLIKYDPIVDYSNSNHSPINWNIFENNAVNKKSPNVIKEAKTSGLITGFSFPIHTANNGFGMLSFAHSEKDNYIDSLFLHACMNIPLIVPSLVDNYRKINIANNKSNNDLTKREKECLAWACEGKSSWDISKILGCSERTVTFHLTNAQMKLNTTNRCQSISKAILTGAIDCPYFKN
Nature of the assay: Antagonist activity at Vibrio fischeri ESI 114 (delta-LuxI) LuxR assessed as inhibition of OHHL-induced quorum sensing activation at 10 uM relative to untreated control. An outline of the steps:
(§1)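 LuxR reporter in V. fischeri ESI 114 (Δ-LuxI), compounds screened at 10 μM in triplicate. For inhibition, cells challenged with 2 μM OHHL. Agonism normalized to native ligand at 100 μM. Negative controls with no ligand subtracted as background.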

Assay [3] concerns Escherichia coli DH5[alpha]. Nature of the assay: Antagonist activity at Escherichia coli DH5alpha (pJN105L + pSC11) LasR assessed as inhibition of N-(3-oxo)-dodecanoyl HL-induced quorum sensing activation at 10 uM relative to untreated control.
In assay [4] the target is T2, Transcriptional activator protein LuxR (Aliivibrio fischeri). Nature of the assay: Agonist activity at Vibrio fischeri ESI 114 (delta-LuxI) LuxR assessed as activation of quorum sensing at 10 uM relative to OHHL. The procedure, abridged: as §1
The test system of assay [5] is Escherichia coli DH5[alpha]. Description: Agonist activity at Escherichia coli DH5alpha (pJN105L + pSC11) LasR assessed as activation of quorum sensing at 10 uM relative to N-(3-oxo)-dodecanoyl HL.
Assay [6] concerns the target T1, Transcriptional activator protein LasR (Pseudomonas aeruginosa (strain ATCC 15692 / PAO1 / 1C / PRS 101 / LMG12228)). Description: Antagonist activity at Pseudomonas aeruginosa PAO1 MW1 (pUM15) LasR assessed as inhibition of N-(3-oxo)-dodecanoyl HL-induced quorum sensing activation at 10 uM relative to untreated control. The procedure, abridged:
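P. aeruginosa PAO1 MW1 colony grown overnight at 30 °C in LB with MOPS at pH 7 plus carbenicillin (300 µg/mL). Diluted 1:10 and shaken at 37 °C to OD 0.25–0.30. OdDHL added to the subculture at 1 μM final, then plated with test compound. Plates shaken at 37 °C for 8 h, then optical density and fluorescence read.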

In assay [7] the target is T3, Transcriptional activator protein TraR (Agrobacterium tumefaciens) (UniProt P33905).
T3 sequence (whole entry): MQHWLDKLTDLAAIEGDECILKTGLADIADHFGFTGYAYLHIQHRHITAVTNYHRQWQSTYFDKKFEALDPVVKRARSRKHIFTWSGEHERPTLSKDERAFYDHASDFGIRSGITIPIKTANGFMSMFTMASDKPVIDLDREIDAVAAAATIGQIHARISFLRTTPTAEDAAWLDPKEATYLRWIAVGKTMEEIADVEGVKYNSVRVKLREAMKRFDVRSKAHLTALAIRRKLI
Nature of the assay: Antagonist activity at Agrobacterium tumefaciens WCF (pCF372) TraR assessed as inhibition of OOHL-induced quorum sensing activation at 10 uM relative to untreated control.

The target of assay [8] is T3, Transcriptional activator protein TraR (Agrobacterium tumefaciens). Nature of the assay: Agonist activity at Agrobacterium tumefaciens WCF (pCF372) TraR assessed as activation of quorum sensing at 10 uM relative to OOHL.

As usually defined, the inhibition is the drop in the measured response relative to a control, in per cent. Turning to `O=C(Cc1ccc(-c2ccccc2)cc1)NC1CCCC1`, the figures for the Activity in assay [1], in assay [4] and in assay [5] were 1%, 5% and 0%, respectively. In addition, the values for the inhibition in assay [2] and in assay [3] were 17% and 4%, respectively.

Regarding `CCOC(=O)CNC(=O)CCc1ccc(OC)cc1`, the Activity in assay [1], in assay [4] and in assay [5] was 0% in each case. For the same compound, the inhibition was 40% in assay [2], 36% in assay [3] and -6% in assay [6].

In the case of `CCCCCCCCCC(=O)CC(=O)NCc1ccc(OC)c(OC)c1`, the Activity in assay [1] amounted to 0%; in assay [4], 1%; in assay [5], 1%; in assay [8], 0%. The figures for the inhibition in assay [7], in assay [3] and in assay [6] were -10%, 13% and 9%, respectively.

For the compound `O=C(Cc1cccc([N+](=O)[O-])c1)Nc1ccccc1`, the Activity is 1% in assay [1], 0% in assay [4] and 0% in assay [5]. The inhibition in assay [2] amounted to 0%; in assay [3], 12%; in assay [6], 0%.

Regarding `O=C(Cc1ccc(Br)cc1)NC1CCCC1`, the Activity in assay [1], in assay [4] and in assay [5] was 0% throughout. Besides, the inhibition in assay [2] was 35%; in assay [3] it was 11%.

Regarding `CCCCCCCCCC(=O)CC(=O)NCc1cc(F)cc(F)c1`, the Activity in assay [1] is 0%; in assay [4] it was 3%; in assay [5] it was 0%; in assay [8], -1%. Also, the figures for the inhibition in assay [7], in assay [3] and in assay [6] were -10%, 22% and 16%, respectively.

As to `CCCCCCCCCC(=O)Nc1ccccc1`, the Activity in assay [1] amounted to 0%; in assay [4] it was 7%; in assay [5] it was 3%. The inhibition in assay [2] worked out at 2%; in assay [3], 20%; in assay [6] it was 5%.

On to `CCCCCCCCCC(=O)CC(=O)NCCC(c1ccccc1)c1ccccc1`, for which the Activity in assay [1] was 0%; in assay [4], 6%; in assay [5], 0%; in assay [8], -1%. In addition, the inhibition in assay [7] is -6%; in assay [3], 17%; in assay [6], 8%.

As for `CCCCCCCCCC(=O)CC(=O)NCc1ccc(F)cc1`, the Activity in assay [1] amounted to 0%; in assay [4], 1%; in assay [5], 0%; in assay [8], 0%. For the same compound, the inhibition in assay [3] and in assay [6] was 13% in each case.

As for `CCCCCCCCCC(=O)CC(=O)NCCC1=CCCCC1`, the Activity is 4% in assay [1], 3% in assay [4], 0% in assay [5] and -1% in assay [8]. The inhibition was 35% in assay [2], 10% in assay [3] and -7% in assay [6].

For `COc1ccc(CC(=O)NC2CCCC2)cc1`, the Activity in assay [1] was 0%; in assay [4], 3%; in assay [5], 6%. In addition, the inhibition in assay [2] is 18%; in assay [3] it was 24%; in assay [6], -1%.

Regarding `CCOC(=O)CNC(=O)CCc1ccc(Cl)cc1`, the Activity in assay [1], in assay [4] and in assay [5] was 0% each time. The inhibition in assay [2] is 14%; in assay [3] it was 38%; in assay [6], -5%.

With `O=C(Cc1ccc(Br)cc1)Nc1ccccc1`, the Activity in assay [1] worked out at 0%; in assay [4], 0%; in assay [5], 3%. Moreover, the results for the inhibition in assay [2], in assay [3] and in assay [6] were 1%, 20% and 12%, respectively.

With `O=C(CCCc1c[nH]c2ccccc12)NC1CCCC1`, the Activity in assay [1] came out at 2%; in assay [4], 4%; in assay [5] it was 0%. The figures for the inhibition in assay [2], in assay [3] and in assay [6] were 25%, 20% and -10%, respectively.

Consider `CCOC(=O)CNC(=O)Cc1ccc(Br)cc1`, for which the Activity in assay [1], in assay [4] and in assay [5] was 0% throughout. Further, the inhibition in assay [2] was 14%; in assay [3] it was 33%.

Turning to `O=C(Cc1ccccc1)NC1CCCC1`, the Activity in assay [1], in assay [4] and in assay [5] was 0% each time. For the same compound, the inhibition in assay [2] worked out at 19%; in assay [3] it was 11%; in assay [6], 1%.

On to `CCOC(=O)CNC(=O)CCc1cccc(I)c1`, for which the Activity in assay [1], in assay [4] and in assay [5] was 0% throughout. Also, the inhibition is 89% in assay [2] and 38% in assay [3].

As to `CCCCCCCCCC(=O)CC(=O)NCc1c(F)cccc1F`, the Activity in assay [1] is 0%; in assay [4], 5%; in assay [5], 1%; in assay [8], -1%. Moreover, the inhibition amounted to 13% in assay [3] and 5% in assay [6].

In the case of `CCCCCCCCCC(=O)CC(=O)NCC(=O)OCC`, the Activity was 12% in assay [1], 8% in assay [4], 51% in assay [5] and 2% in assay [8]. Besides, the results for the inhibition in assay [7] and in assay [6] were -3% and 11%, respectively.

Turning to `O=C(Cc1cccc([N+](=O)[O-])c1)NC1CCCC1`, the Activity in assay [1] amounted to 0%; in assay [4] it was 33%; in assay [5], 0%. For the same compound, the inhibition in assay [2] was 62%; in assay [3], 29%; in assay [6], -5%.

As to `CCCCCCCCCC(=O)CC(=O)Nc1cc(-c2ccc(Cl)cc2)nn1C`, the Activity is 0% in assay [1], 3% in assay [4], 0% in assay [5] and -2% in assay [8]. The results for the inhibition in assay [2], in assay [3] and in assay [6] were 2%, 0% and 0%, respectively.

For `CCCCCCCCCC(=O)CC(=O)Nc1ccccc1`, the Activity amounted to 1% in assay [1], 2% in assay [4], 3% in assay [5] and 1% in assay [8]. In addition, the inhibition in assay [2] amounted to 12%; in assay [3], 54%; in assay [6] it was 29%.

Take `CCCCCCCCCC(=O)CC(=O)NCc1ccccc1F`: the Activity was 0% in assay [1], 2% in assay [4], 0% in assay [5] and -1% in assay [8]. In addition, the inhibition in assay [3] came to 38%; in assay [6], 13%.

Consider `CCOC(=O)CNC(=O)Cc1ccccc1`, for which the Activity in assay [1], in assay [4] and in assay [5] was 0% each time. Further, the inhibition is 15% in assay [2], 38% in assay [3] and -10% in assay [6].

As for `CCOC(=O)CNC(=O)Cc1ccc(SC(F)(F)F)cc1`, the Activity in assay [1], in assay [4] and in assay [5] was 0% in each case. Besides, the inhibition in assay [2] was found to be 43%; in assay [3], 33%.

`CCOC(=O)CNC(=O)Cc1cccc([N+](=O)[O-])c1`: the results for the Activity in assay [1], in assay [4] and in assay [5] were 0%, 0% and 93%, respectively. Also, the inhibition in assay [2] is 19%; in assay [3], 41%.
